# Source: ChEMBL document CHEMBL1154121, “alpha-Substituted norstatines as the transition-state mimic in inhibitors of multiple digestive vacuole malaria aspartic proteases” (Bioorg Med Chem, 2009)
# Active and inactive are the calls of the source. The rule behind the calls is not given here.
# Tests used:
# Cathepsin D [1] = molecular target: T1, Cathepsin D (Homo sapiens, UniProt P07339); experiment: Inhibition of human liver cathepsin D
# In short: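 Human liver cathepsin D activated 20 min at 37 °C in 100 mM sodium acetate pH 4.5, 10% glycerol, 0.01% Tween 20. Inhibitor serially diluted in DMSO (1% final) added before 3 µM DABCYL-Glu-Arg-Nle-Phe-Leu-Ser-Phe-Pro-EDANS; fluorescence increase read over 10 min. IC50 from Langmuir isotherm assuming competitive inhibition, converted to Ki via IC50/(1+[S]/Km); top concentration limited to 10.0 µM by inhibitor fluorescence.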
# Protease = Protease (Human immunodeficiency virus 1, UniProt Q9YQ12); experiment: Inhibition of HIV1 protease
# In short: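 Recombinant HIV-1 protease expressed in E. coli; Ki from fluorometric assay, two independent measurements; a reference inhibitor included to check variability, standard deviation ±50% of mean.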
# [2] = Inhibition of Plasmodium ovale plasmepsin-4 expressed in Escherichia coli BL21 (DE3) by spectrophotometric assay with chromogenic substrate
# Cathepsin D [3] = molecular target: T1, Cathepsin D; experiment: Ratio of compound Ki to KNI-10006 Ki for human liver cathepsin D
# [4] = Inhibition of Plasmodium malariae plasmepsin-4 expressed in Escherichia coli BL21 (DE3) by spectrophotometric assay with chromogenic substrate
# [5] = Inhibition of Plasmodium falciparum plasmepsin-4 expressed in Escherichia coli BL21 (DE3) by spectrophotometric assay with chromogenic substrate
# [6] = Selectivity ratio of Ki for human liver cathepsin D to Ki for Plasmodium falciparum plasmepsin-2 expressed in Escherichia coli BL21 (DE3)
# Plasmepsin II = Plasmepsin II (Plasmodium falciparum, UniProt P46925); experiment: Inhibition of Plasmodium falciparum plasmepsin-2 expressed in Escherichia coli BL21 (DE3) by spectrophotometric assay with chromogenic substrate
# Aspartic protease PM4 = Aspartic protease PM4 (Plasmodium vivax, UniProt O60989); experiment: Inhibition of Plasmodium vivax plasmepsin-4 expressed in Escherichia coli BL21 (DE3) by spectrophotometric assay with chromogenic substrate
# [7] = molecular target: Beta-secretase 1 (Homo sapiens) (UniProt P56817); experiment: Inhibition of human BACE1 at < 10 uM
# [8] = Inhibition of Plasmodium malariae plasmepsin-4
# In short: (§1)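 Self-activated in 0.1 M sodium acetate pH 4.5, 37 °C, 5 min. Chromogenic substrate hydrolysis followed spectrophotometrically; Michaelis-Menten curves at ≥5 substrate levels with no inhibitor and two inhibitor concentrations, fitted together for Ki.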
# [9] = tested on: Human immunodeficiency virus 1; experiment: Antiviral activity against HIV1 replication in infected cells; type: functional, organism-based
# [10] = Inhibition of Plasmodium falciparum plasmepsin-4; in short: as §1
# [11] = tested on: Human immunodeficiency virus 1; experiment: Antiviral activity against HIV1 3B infected in human MT4 cells; type: functional, organism-based; conditions: Human immunodeficiency virus 1, 3B
# Plasmepsin I = Plasmepsin I (Plasmodium falciparum, UniProt P39898); experiment: Inhibition of Plasmodium falciparum plasmepsin-1
# Plasmodium falciparum = experiment: Antiplasmodial activity against Plasmodium falciparum infected in erythrocyte culture; type: functional, organism-based
# Plasmepsin III = Plasmepsin III (Plasmodium falciparum, UniProt Q9Y006); experiment: Inhibition of Plasmodium falciparum histo-aspartyl protease
# Plasmepsin III, sequence (Q9Y006 whole entry): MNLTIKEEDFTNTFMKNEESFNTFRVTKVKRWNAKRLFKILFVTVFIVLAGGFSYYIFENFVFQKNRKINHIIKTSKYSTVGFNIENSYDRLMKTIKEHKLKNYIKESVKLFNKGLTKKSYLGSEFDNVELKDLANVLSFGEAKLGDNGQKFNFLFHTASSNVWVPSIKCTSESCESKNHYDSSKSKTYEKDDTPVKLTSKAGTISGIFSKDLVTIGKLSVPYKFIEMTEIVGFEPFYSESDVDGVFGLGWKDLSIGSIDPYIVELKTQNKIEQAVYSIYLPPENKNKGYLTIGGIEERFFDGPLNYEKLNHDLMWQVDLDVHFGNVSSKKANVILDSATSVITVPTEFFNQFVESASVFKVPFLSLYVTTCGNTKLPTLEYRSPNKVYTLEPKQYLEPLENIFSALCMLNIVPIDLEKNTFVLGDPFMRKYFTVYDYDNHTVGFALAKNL
# Aspartic protease PM4, sequence (O60989 whole entry): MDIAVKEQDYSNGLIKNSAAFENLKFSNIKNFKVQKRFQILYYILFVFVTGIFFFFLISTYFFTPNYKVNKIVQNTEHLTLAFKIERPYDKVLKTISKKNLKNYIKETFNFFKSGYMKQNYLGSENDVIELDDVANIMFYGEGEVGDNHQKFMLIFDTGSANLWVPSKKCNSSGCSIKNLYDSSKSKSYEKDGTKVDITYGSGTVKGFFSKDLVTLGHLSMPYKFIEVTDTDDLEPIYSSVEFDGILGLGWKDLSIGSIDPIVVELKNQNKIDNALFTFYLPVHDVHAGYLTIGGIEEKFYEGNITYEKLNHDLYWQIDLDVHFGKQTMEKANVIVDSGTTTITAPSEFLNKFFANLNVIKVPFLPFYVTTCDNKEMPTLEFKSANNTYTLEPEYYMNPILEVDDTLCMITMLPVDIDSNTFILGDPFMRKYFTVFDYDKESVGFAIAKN
# Protease, sequence (Q9YQ12 whole entry): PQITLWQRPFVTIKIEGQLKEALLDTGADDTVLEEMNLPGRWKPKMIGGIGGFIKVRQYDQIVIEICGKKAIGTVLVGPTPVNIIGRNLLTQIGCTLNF
# Beta-secretase 1 (Homo sapiens), sequence (P56817 whole entry): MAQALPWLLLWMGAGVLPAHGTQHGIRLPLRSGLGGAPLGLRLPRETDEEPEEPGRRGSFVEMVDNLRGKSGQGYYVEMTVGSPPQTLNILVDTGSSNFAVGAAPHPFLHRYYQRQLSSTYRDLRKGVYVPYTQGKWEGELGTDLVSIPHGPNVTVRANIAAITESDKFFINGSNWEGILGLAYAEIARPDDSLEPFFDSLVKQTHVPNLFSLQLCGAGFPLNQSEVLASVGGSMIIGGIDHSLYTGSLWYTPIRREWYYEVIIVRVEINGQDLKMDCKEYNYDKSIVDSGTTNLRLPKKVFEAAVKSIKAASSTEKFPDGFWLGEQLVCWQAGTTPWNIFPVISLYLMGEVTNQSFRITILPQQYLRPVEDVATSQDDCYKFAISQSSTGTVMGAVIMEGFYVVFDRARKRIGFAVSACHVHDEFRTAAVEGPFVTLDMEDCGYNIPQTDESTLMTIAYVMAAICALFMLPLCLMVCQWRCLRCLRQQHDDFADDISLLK
# T1 sequence (P07339 65-162 limits assumed): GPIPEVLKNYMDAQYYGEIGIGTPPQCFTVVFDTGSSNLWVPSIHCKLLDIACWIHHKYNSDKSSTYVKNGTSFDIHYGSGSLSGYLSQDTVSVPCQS
# T1 sequence (P07339 169-412 limits assumed): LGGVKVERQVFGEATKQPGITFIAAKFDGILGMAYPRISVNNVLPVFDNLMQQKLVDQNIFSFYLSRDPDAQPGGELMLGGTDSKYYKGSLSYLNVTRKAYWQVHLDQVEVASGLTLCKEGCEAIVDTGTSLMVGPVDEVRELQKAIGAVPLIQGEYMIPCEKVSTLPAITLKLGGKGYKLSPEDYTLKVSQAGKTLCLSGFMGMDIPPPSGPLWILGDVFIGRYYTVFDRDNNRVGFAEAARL
# Plasmepsin II, sequence (P46925 whole entry): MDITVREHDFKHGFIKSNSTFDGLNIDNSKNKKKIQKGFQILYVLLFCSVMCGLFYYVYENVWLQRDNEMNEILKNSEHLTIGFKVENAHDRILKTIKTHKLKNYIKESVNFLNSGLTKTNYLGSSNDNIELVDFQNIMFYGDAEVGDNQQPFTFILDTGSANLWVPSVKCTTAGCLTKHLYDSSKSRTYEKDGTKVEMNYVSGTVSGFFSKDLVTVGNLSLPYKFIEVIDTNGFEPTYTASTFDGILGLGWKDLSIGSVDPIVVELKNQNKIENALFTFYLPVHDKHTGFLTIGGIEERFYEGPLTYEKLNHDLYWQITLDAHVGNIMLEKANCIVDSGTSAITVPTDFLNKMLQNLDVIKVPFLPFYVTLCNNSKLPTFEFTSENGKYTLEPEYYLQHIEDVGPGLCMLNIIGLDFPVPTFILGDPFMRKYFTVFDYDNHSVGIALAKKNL
# Plasmepsin I, sequence (P39898 whole entry): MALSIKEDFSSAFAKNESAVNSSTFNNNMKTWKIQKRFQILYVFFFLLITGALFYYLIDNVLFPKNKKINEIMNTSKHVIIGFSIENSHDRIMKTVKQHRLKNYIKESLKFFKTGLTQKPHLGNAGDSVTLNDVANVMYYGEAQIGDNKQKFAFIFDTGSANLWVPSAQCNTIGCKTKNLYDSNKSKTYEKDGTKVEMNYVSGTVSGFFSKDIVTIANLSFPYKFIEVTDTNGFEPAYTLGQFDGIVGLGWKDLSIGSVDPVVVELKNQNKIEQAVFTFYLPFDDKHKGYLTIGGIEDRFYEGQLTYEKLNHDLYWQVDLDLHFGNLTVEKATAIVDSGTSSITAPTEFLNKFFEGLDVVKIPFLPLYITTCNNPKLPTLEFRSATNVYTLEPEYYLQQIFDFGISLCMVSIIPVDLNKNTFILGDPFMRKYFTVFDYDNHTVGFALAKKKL
Compound,Ki (Cathepsin D [1]) [nM],Ki [2] [nM],Ratio Ki (Cathepsin D [3]),Ki [4] [nM],Ki [5] [nM],Ki (Plasmepsin II) [nM],Ki (Aspartic protease PM4) [nM],Activity [7],other results
Cc1cccc(C)c1OCC(=O)NCC(O)(CCc1ccccc1)C(=O)N[C@@H](Cc1ccccc1)C(=O)N[C@H]1c2ccccc2C[C@H]1O (stereo in doubt; (B)-20) [listing 1 of 2 here],> 10000,–,–,–,–,–,–,–,Ki (Protease): 1000 nM
Cc1cccc(C)c1OCC(=O)NC[C@@](O)(CCc1ccccc1)C(=O)N1CSC(C)(C)[C@@H]1C(=O)N[C@H]1c2ccccc2C[C@H]1O,> 10000,1000,5000,1100,6300,440,390,–,Ratio Ki [6]: > 20000
Cc1cccc(C)c1OCC(=O)NCC(O)(CCc1ccccc1)C(=O)N1CCC[C@H]1C(=O)N[C@H]1c2ccccc2C[C@H]1O (stereo in doubt; (B)-19) [listing 1 of 2 here],–,10300,–,13000,26900,> 20000,1300,–,–
Cc1cccc(C)c1OCC(=O)NC[C@](O)(CCc1ccccc1)C(=O)N1CSC(C)(C)[C@@H]1C(=O)N[C@H]1c2ccccc2C[C@H]1O,> 10000,880,5000,1600,10700,7600,340,–,–
Cc1cccc(C)c1OCC(=O)NCC(O)(CCc1ccccc1)C(=O)N[C@@H](Cc1ccccc1)C(=O)N[C@H]1c2ccccc2C[C@H]1O (stereo in doubt; (A)-20) [listing 1 of 2 here],–,–,5000,–,–,–,–,inactive,–
Cc1cccc(C)c1OCC(=O)NC[C@](O)(Cc1ccccc1)C(=O)N1CSC(C)(C)[C@@H]1C(=O)N[C@H]1c2ccccc2C[C@H]1O,> 10000,610,5000,420,1700,1700,120,inactive,Ki (Protease): 670 nM
Cc1cccc(C)c1OCC(=O)NCC(O)(CCc1ccccc1)C(=O)N1CCC[C@H]1C(=O)N[C@H]1c2ccccc2C[C@H]1O (stereo in doubt; (A)-19) [listing 1 of 2 here],> 10000,7200,–,14500,30200,> 20000,2200,–,–
Cc1ccccc1CNC(=O)[C@H]1N(C(=O)[C@@H](O)[C@H](Cc2ccccc2)NC(=O)c2cccc(O)c2C)CSC1(C)C,–,–,–,–,–,–,–,–,Ki [8]: 110 nM
COC(=O)N[C@H](C(=O)NN(Cc1ccccc1)C[C@](O)(Cc1ccccc1)C(=O)N[C@H]1c2ccccc2C[C@H]1O)C(C)(C)C,–,–,–,–,–,–,–,–,EC50 [9]: > 10000 nM; Ki (Protease): 2200 nM; Ki [10]: 48000 nM
COC(=O)N[C@H](C(=O)NN(Cc1ccccc1)C[C@@](O)(Cc1ccccc1)C(=O)N[C@H]1c2ccccc2C[C@H]1O)C(C)(C)C,–,–,–,–,–,–,–,–,EC50 [9]: 1900 nM; Ki (Protease): 6 nM; Ki [10]: 12000 nM
Cc1cccc(C)c1OCC(=O)NC[C@@](O)(CCc1ccccc1)C(=O)N1CSC(C)(C)[C@H]1C(=O)N[C@H]1c2ccccc2C[C@H]1O,> 10000,4500,5000,7900,3100,1400,370,–,EC50 [11]: 6400 nM
Cc1cccc(C)c1OCC(=O)N[C@@H](Cc1ccccc1)[C@H](O)C(=O)N1CSC(C)(C)[C@H]1C(=O)N[C@H]1c2ccccc2C[C@H]1O,2,–,–,–,–,–,–,–,IC50 (Plasmepsin I): 280 nM; IC50 (Plasmodium falciparum): 6800 nM; IC50 (Plasmepsin III): 690 nM; IC50 [10]: 15 nM; Ratio Ki [6]: 4
Cc1cccc(C)c1OCC(=O)NCC(O)(CCc1ccccc1)C(=O)N[C@@H](Cc1ccccc1)C(=O)N[C@H]1c2ccccc2C[C@H]1O (stereo in doubt; (B)-20) [listing 2 of 2 here],–,–,5000,–,–,–,–,inactive,–
Cc1cccc(C)c1OCC(=O)NC[C@@](O)(Cc1ccccc1)C(=O)N1CSC(C)(C)[C@@H]1C(=O)N[C@H]1c2ccccc2C[C@H]1O,> 10000,1300,5000,210,1700,830,160,inactive,–
Cc1cccc(C)c1OCC(=O)NC[C@](O)(Cc1ccccc1)C(=O)N1CSC(C)(C)[C@H]1C(=O)N[C@H]1c2ccccc2C[C@H]1O,> 10000,530,5000,250,720,> 20000,190,inactive,–
Cc1cccc(C)c1OCC(=O)NC[C@@](O)(Cc1ccccc1)C(=O)N1CSC(C)(C)[C@H]1C(=O)N[C@H]1c2ccccc2C[C@H]1O,> 10000,110,5000,260,700,> 20000,160,inactive,–
Cc1cccc(C)c1OCC(=O)NCC(O)(CCc1ccccc1)C(=O)N1CCC[C@H]1C(=O)N[C@H]1c2ccccc2C[C@H]1O (stereo in doubt; (B)-19) [listing 2 of 2 here],–,–,5000,–,–,–,–,–,–
Cc1cccc(C)c1OCC(=O)NCC(O)(CCc1ccccc1)C(=O)N[C@@H](Cc1ccccc1)C(=O)N[C@H]1c2ccccc2C[C@H]1O (stereo in doubt; (A)-20) [listing 2 of 2 here],> 10000,–,–,–,> 20000,–,–,–,–
Cc1cccc(C)c1OCC(=O)NCC(O)(CCc1ccccc1)C(=O)N1CCC[C@H]1C(=O)N[C@H]1c2ccccc2C[C@H]1O (stereo in doubt; (A)-19) [listing 2 of 2 here],–,–,5000,–,–,–,–,–,–
Cc1cccc(C)c1OCC(=O)NC[C@](O)(CCc1ccccc1)C(=O)N1CSC(C)(C)[C@H]1C(=O)N[C@H]1c2ccccc2C[C@H]1O,> 10000,6500,5000,> 20000,5500,7400,2200,–,–
